Measurements published in ChEMBL document CHEMBL3243974, “Cyclic analogues of luteinizing hormone-releasing hormone with significant biological activities” (1978).

Experiments:
Type in all cases: functional
Rattus norvegicus [1] = organism: Rattus norvegicus; test: Stimulation of luteinizing hormone release in ovariectomized rat assessed as serum luteinizing hormone level at 250 ng pretreated with estrogen and progesterone by radioimmunoassay relative to control
How it was run: (§1)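 Ovariectomized rats pretreated with estrogen and progesterone, then given peptide at two doses (250 and 1000 ng). Saline alone and synthetic LH-RH at 2.5 and 10 ng served as comparators. Serum LH was measured by radioimmunoassay and reported in ng/mL ± SE.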

Rattus norvegicus [2] = organism: Rattus norvegicus; test: Stimulation of luteinizing hormone release in ovariectomized rat assessed as serum luteinizing hormone level at 1000 ng pretreated with estrogen and progesterone by radioimmunoassay relative to control; how it was run: as §1
Rattus norvegicus [3] = organism: Rattus norvegicus; test: Stimulation of luteinizing hormone release in ovariectomized rat at 1000 ng pretreated with estrogen and progesterone by radioimmunoassay relative to LH-RH
How it was run: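 Ovariectomized rats primed with estrogen and progesterone received peptide at 250 and 1000 ng, with saline and synthetic LH-RH (2.5 and 10 ng) as references. Serum LH was measured by radioimmunoassay. Activity is expressed as % of synthetic LH-RH (taken as 100) with 95% confidence limits.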

Compound | Activity (Rattus norvegicus [1]) [ng/mL] | Activity (Rattus norvegicus [2]) [ng/mL] | Activity (Rattus norvegicus [3]) [%]
CC(C)C[C@@H]1NC(=O)[C@@H](C)NC(=O)[C@H](Cc2ccc(O)cc2)NC(=O)[C@H](CO)NC(=O)[C@H](Cc2c[nH]c3ccccc23)NC(=O)[C@H](Cc2cnc[nH]2)NC(=O)CCNC(=O)CNC(=O)[C@@H]2CCCN2C(=O)[C@H](CCCNC(=N)N)NC1=O | 206.67 | 364.59 | 1.2
CC(C)C[C@H](NC(=O)[C@@H](C)NC(=O)[C@H](Cc1ccc(O)cc1)NC(=O)[C@H](CO)NC(=O)[C@H](Cc1c[nH]c2ccccc12)NC(=O)[C@H](Cc1cnc[nH]1)NC(=O)CCN)C(=O)N[C@@H](CCCNC(=N)N)C(=O)N1CCC[C@H]1C(=O)NCC(=O)O | 80.74 | 65.69 | <0.01
CC(C)C[C@@H]1NC(=O)[C@@H](C)NC(=O)[C@H](Cc2ccc(O)cc2)NC(=O)[C@H](CO)NC(=O)[C@H](Cc2c[nH]c3ccccc23)NC(=O)[C@H](Cc2cnc[nH]2)NC(=O)CCCCCNC(=O)CNC(=O)[C@@H]2CCCN2C(=O)[C@H](CCCNC(=N)N)NC1=O | 151.02 | 315.81 | 0.65
